This passage reports Activity and MIC results from ChEMBL document CHEMBL1151172, “Further labdane and kaurane diterpenoids and other constituents from Plectranthus fruticosus” (2004).

Molecules are shown by their SMILES. Values after ≈ are worked out from the molar mass of the structure shown. Active and inactive are the calls of the source. The calls are words filed in the database; no cut-off is given here.

The subject of one test is Escherichia coli. Description: Antimicrobial activity against Escherichia coli ATCC 25922 by serial broth microdilution method. The class given is functional. The gist of the method: (§1)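 MIC by NCCLS serial broth microdilution in Mueller-Hinton broth. Compounds dissolved in DMSO and tested at graded concentrations from 250 to 7.8 µg/mL. A solvent blank was included.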
(In general: In broth dilution the organism is exposed to a series of concentrations in liquid medium.)

The test system of a further test is Candida albicans. Put plainly: Antimicrobial activity against Candida albicans CIP 3153A by serial broth microdilution method. The class given is functional, organism-based. In short, it runs like this: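 Yeast MIC by serial broth microdilution following NCCLS, using YMA medium. Compounds were dissolved in DMSO and tested over graded concentrations from 250 to 7.8 µg/mL, with a solvent blank.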

In another test the test system is Pseudomonas aeruginosa. Put plainly: Antimicrobial activity against Pseudomonas aeruginosa ATCC 27853 by serial broth microdilution method. The class given is functional, organism-based. The gist of the method:
as §1

The test system of another test is Staphylococcus aureus. Description: Antimicrobial activity against Staphylococcus aureus ATCC 25923 by serial broth microdilution method. The class given is functional. The gist of the method:
as §1

Broadly, the MIC is the least concentration at which growth counts as inhibited. Lower therefore signals greater potency.

Consider `C=C1CC[C@@H]2[C@H]([C@H]3[C@H]1CC[C@@]3(O)CO)C2(C)C`, for which the result in the test with Escherichia coli, with Candida albicans and in the test with Pseudomonas aeruginosa was inactive.
With `C=C1C[C@@]23CC[C@H]4[C@@](C)(CCC[C@@]4(C)C(=O)OC)[C@@H]2C[C@H](O)[C@@H]1C3`, the outcome in the test with Escherichia coli, in the test with Candida albicans and in the test on Pseudomonas aeruginosa was inactive.
Turning to `C=C1C[C@]23C[C@H]1[C@@H](OC(C)=O)C[C@H]2[C@]1(C)CCC[C@@](C)(C(=O)O)[C@H]1C[C@H]3O`, the outcome with Escherichia coli, with Candida albicans and in the test on Pseudomonas aeruginosa was inactive.
Consider `COC(=O)[C@]1(C)CCC[C@@]2(C)[C@@H]3C[C@H](OC(C)=O)[C@@H]4C[C@]3(C=C4C)[C@H](O)C[C@@H]21`, for which the outcome in the test on Escherichia coli, in the test on Candida albicans and in the test with Pseudomonas aeruginosa was inactive.
Take `NC[C@H]1O[C@H](O[C@H]2[C@H](O)[C@@H](O[C@H]3O[C@H](CO)[C@@H](O)[C@H](N)[C@H]3O)[C@H](N)C[C@@H]2N)[C@H](O)[C@@H](O)[C@@H]1O` [KANAMYCIN]: the MIC against Escherichia coli and with Staphylococcus aureus was below 7.8 µg/mL in each case.
`C[C@@]12CCC[C@@](C)(C(=O)O)[C@H]1C[C@@H](O)[C@@]13C[C@@H](CC[C@@H]21)[C@]1(C)O[C@@H]13`: the outcome in the test with Escherichia coli, in the test with Candida albicans and in the test on Pseudomonas aeruginosa was inactive.
As for `C=C1[C@H]2C[C@@]3(CC[C@H]4[C@@](C)(CCC[C@@]4(C)C(=O)OC)[C@@H]3C[C@@H]2OC(C)=O)[C@H]1O`, the result with Escherichia coli, with Candida albicans and in the test with Pseudomonas aeruginosa was inactive.
Turning to `COC(=O)[C@]1(C)CCC[C@@]2(C)[C@@H]3C[C@H](OC(C)=O)[C@@H]4C[C@@]3(CC[C@@H]21)[C@H]1O[C@]14C`, the outcome in the test on Escherichia coli, in the test with Candida albicans and in the test on Pseudomonas aeruginosa was inactive.
As to `CC1=C[C@]23C[C@H]1CC[C@H]2[C@]1(C)CCC[C@@](C)(C(=O)O)[C@H]1C[C@H]3O`, the result with Escherichia coli, in the test with Candida albicans and in the test on Pseudomonas aeruginosa was inactive.
As to `COC(=O)[C@]1(C)CCC[C@@]2(C)[C@@H]3C[C@H](OC(C)=O)[C@@H]4C[C@]3(C=C4C=O)CC[C@@H]21`, the result with Escherichia coli, in the test on Candida albicans and in the test on Pseudomonas aeruginosa was inactive. Moreover, in the test on Staphylococcus aureus, inhibition of growth (MIC) required 62.5 µg/mL (≈ 161 µM).
On to `C=C/C(C)=C\C[C@@H]1C(=C)CC[C@@H]2C(C)(C)[C@H](O)[C@@H](O)C[C@@]12C`, for which the outcome with Escherichia coli, in the test with Candida albicans and with Pseudomonas aeruginosa was inactive.
As to `CC(=O)O[C@H]1C[C@@H]2[C@@]3(C=C(C=O)[C@H]1C3)CC[C@H]1[C@@]2(C)CCC[C@@]1(C)C(=O)O`, the outcome in the test with Escherichia coli, with Candida albicans and in the test on Pseudomonas aeruginosa was inactive.
With `C=C1[C@H]2C[C@@]3(CC[C@H]4[C@@](C)(CCC[C@@]4(C)C(=O)O)[C@@H]3C[C@@H]2OC(C)=O)[C@H]1O`, the outcome in the test with Escherichia coli, in the test on Candida albicans and in the test on Pseudomonas aeruginosa was inactive.
